According to ChEMBL document CHEMBL1144203, “Synthesis and antiviral evaluation of acyclic azanucleosides developed from sulfanilamide as a lead structure” (Bioorg Med Chem, 2008):
The source made the active and inactive calls. The rule behind the calls is not given here.

What was measured:
[1] = Cytotoxicity against MDCK cells assessed as alteration in cell morphology by MTS assay; type: cell-based, Canis lupus familiaris; conditions: dog
In short: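 Uninfected host cells were exposed to compound and examined under the microscope. MCC was the minimal compound concentration causing a microscopically detectable change in normal cell morphology.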

[2] = Cytotoxicity against MDCK cells assessed as decrease in cell viability by MTS assay; type: cell-based, Canis lupus familiaris; conditions: dog
In short: (§1)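 Uninfected host cells were exposed to compound. CC50 was taken as the concentration giving a 50% fall in cell viability, measured by a colorimetric formazan-based MTS assay.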

[3] = Cytotoxicity against CRFK cells assessed as decrease in cell viability by MTS assay; type: cell-based, Felis catus; conditions: cat; in short: as §1
HEL = assay: Cytotoxicity against HEL cells assessed as decrease in cell viability upto 100 uM by MTS assay; type: cell-based; conditions: human
HeLa = assay: Cytotoxicity against human HeLa cells assessed as decrease in cell viability upto 100 uM by MTS assay; type: functional, cell-based
In short: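 Uninfected HeLa host cells were tested up to 100 μM. CC50 is the concentration causing a 50% drop in cell viability by colorimetric formazan-based MTS assay. Alternatively, MCC is the minimal concentration giving microscopically detectable alteration of normal cell morphology.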

Human respirovirus 3 = assay: Antiviral activity against Parainfluenza 3 virus infected in Vero cells assessed as inhibition of virus-induced cytopathic effect at 100 uM by MTS assay; type: functional, organism-based
In short: (§2)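 Vero cell monolayers were infected with the virus in cell-based CPE assays. EC50 is the concentration giving 50% inhibition of virus-induced cytopathic effect, scored visually or by MTS formazan colorimetric cell-viability read-out. The highest concentration tested was 100 μM for most compounds and lower for a few.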

[4] = test system: Mammalian orthoreovirus 1; assay: Antiviral activity against Reovirus1 infected in Vero cells assessed as inhibition of virus-induced cytopathic effect at 100 uM by MTS assay; type: functional, organism-based; in short: as §2
Sindbis virus = assay: Antiviral activity against Sindbis virus infected in Vero cells assessed as inhibition of virus-induced cytopathic effect at 100 uM by MTS assay; type: functional, organism-based; in short: as §2
Feline coronavirus = assay: Antiviral activity against feline coronavirus infected in CRFK cells assessed as inhibition of virus-induced cytopathic effect at 100 uM by MTS assay; type: functional, organism-based
Felid alphaherpesvirus 1 = assay: Antiviral activity against feline herpes virus infected in CRFK cells assessed as inhibition of virus-induced cytopathic effect at 100 uM by MTS assay; type: functional, organism-based
Human alphaherpesvirus 1 = assay: Antiviral activity against HSV1 virus infected in HEL cells assessed as inhibition of virus-induced cytopathic effect at 100 uM by MTS assay; type: functional, organism-based
Human alphaherpesvirus 2 = assay: Antiviral activity against HSV2 virus infected in HEL cells assessed as inhibition of virus-induced cytopathic effect at 100 uM by MTS assay; type: functional, organism-based
Coxsackievirus B4 [5] = assay: Antiviral activity against Coxsackievirus B4 infected in HeLa cells assessed as inhibition of virus-induced cytopathic effect at 100 uM by MTS assay; type: functional, organism-based
In short: (§3)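 HeLa cells were infected with the virus, and compounds were tested up to 100 μM. EC50 is the concentration that halves virus-induced cytopathic effect, read by visual CPE scoring or by MTS formazan colorimetric viability measurement.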

[6] = test system: Respiratory syncytial virus; assay: Antiviral activity against respiratory syncytial virus infected in HeLa cells assessed as inhibition of virus-induced cytopathic effect at 100 uM by MTS assay; type: functional, organism-based; in short: as §3
Coxsackievirus B4 [7] = assay: Antiviral activity against Coxsackievirus B4 infected in Vero cells assessed as inhibition of virus-induced cytopathic effect at 100 uM by MTS assay; type: functional, organism-based; in short: as §2
Punta Toro virus = assay: Antiviral activity against Punta Toro virus infected in Vero cells assessed as inhibition of virus-induced cytopathic effect at 100 uM by MTS assay; type: functional, organism-based; in short: as §2
MDCK = assay: Cytotoxicity against MDCK cells assessed as decrease in cell viability upto 100 uM by MTS assay; type: cell-based, Canis lupus familiaris; conditions: dog
[8] = Cytotoxicity against CRFK cells assessed as decrease in cell viability upto 100 uM by MTS assay; type: cell-based, Felis catus; conditions: cat

Row | Compound | MCC [1] [µM] | CC50 [2] [µM] | CC50 [3] [µM] | Activity (HEL) | Activity (HeLa) | Activity (Human respirovirus 3) | Activity [4] | Activity (Sindbis virus) | Activity (Feline coronavirus) | Activity (Felid alphaherpesvirus 1) | Activity (Human alphaherpesvirus 1) | Activity (Human alphaherpesvirus 2) | Activity (Coxsackievirus B4 [5]) | Activity [6] | Activity (Coxsackievirus B4 [7]) | Activity (Punta Toro virus) | Activity (MDCK) | Activity [8]
1 | NC12CC3CC(CC(C3)C1)C2 [AMANTADINE] | > 100 | > 100 | – | – | – | – | – | – | – | – | – | – | – | – | – | – | – | –
2 | CC(C)(C)C(=O)OCCN(Cn1cc(F)c(=O)[nH]c1=O)S(=O)(=O)c1ccc([N+](=O)[O-])cc1 | 20 | 69 | 44 | Not Active | inactive | inactive | inactive | inactive | inactive | inactive | inactive | inactive | inactive | inactive | inactive | inactive | – | –
3 | CC(N)C12CC3CC(CC(C3)C1)C2 (configuration not stated) [RIMANTADINE] | > 100 | > 100 | – | – | – | – | – | – | – | – | – | – | – | – | – | – | – | –
4 | CCOC(=O)C1=C[C@@H](OC(CC)CC)[C@H](NC(C)=O)[C@@H](N)C1 [OSELTAMIVIR] | > 100 | > 100 | – | – | – | – | – | – | – | – | – | – | – | – | – | – | – | –
5 | CC(C)(C)C(=O)OCCN(Cn1ccc(=O)[nH]c1=O)S(=O)(=O)c1ccc(N)cc1 | – | – | – | Not Active | inactive | inactive | inactive | inactive | inactive | inactive | inactive | inactive | inactive | inactive | inactive | inactive | Not Active | Not Active
6 | Cc1cn(CN(CCO)S(=O)(=O)c2ccccc2N)c(=O)[nH]c1=O | – | – | – | Not Active | inactive | inactive | inactive | inactive | inactive | inactive | inactive | inactive | inactive | inactive | inactive | inactive | Not Active | Not Active
7 | Cc1cn(CN(CCOC(=O)C(C)(C)C)S(=O)(=O)c2ccc([N+](=O)[O-])cc2)c(=O)[nH]c1=O | – | – | 53 | Not Active | inactive | inactive | inactive | inactive | inactive | inactive | inactive | inactive | inactive | inactive | inactive | inactive | Not Active | –
8 | CC(C)(C)C(=O)OCCN(Cn1ccc(=O)[nH]c1=O)S(=O)(=O)c1ccc([N+](=O)[O-])cc1 | – | – | 49 | Not Active | inactive | inactive | inactive | inactive | inactive | inactive | inactive | inactive | inactive | inactive | inactive | inactive | Not Active | –
9 | CC(C)(C)C(=O)OCCN(Cn1ccc(=O)[nH]c1=O)S(=O)(=O)c1ccccc1N | – | – | – | Not Active | inactive | inactive | inactive | inactive | inactive | inactive | inactive | inactive | inactive | inactive | inactive | inactive | Not Active | Not Active
